Experimental data of several laboratories.
Each line is one published result; the experiments were not run side by side.
Matrix: plasma

Compound	host	route	dose	setting	measurement	value
C=CCNc1c(O)cc2c(O)c1C[C@@H](C)C[C@H](OC)[C@H](O)[C@@H](C)/C=C(\C)[C@H](OC(N)=O)[C@@H](OC)/C=C\C=C(/C)C(=O)N2	human	intravenous	400 mg/m²	patients, infusion	AUC(0-inf)	11700 ng·h/mL
Cc1ncc2n1-c1ccc(Cl)cc1C(c1ccccc1F)=NC2	male human	oral	7.5 mg		AUC	117 ng·h/mL
OCc1ncc2n1-c1ccc(Cl)cc1C(c1ccccc1F)=NC2	human	oral	2 mg		AUC(0-inf)	9.63 ng·h/mL
C=C(C)[C@@H]1CC[C@]2(NCCN3CCS(=O)(=O)CC3)CC[C@]3(C)[C@H](CC[C@@H]4[C@@]5(C)CC=C(C6=CC[C@@](COc7ncccc7C#N)(C(=O)O)CC6)C(C)(C)[C@@H]5CC[C@]43C)[C@@H]12	human	oral	100 mg	fasted, tablet	AUC(0-inf)	28000 ng·h/mL
CN(C)CCc1c[nH]c2ccccc12	human	intravenous	9 mg	healthy volunteers, infusion	AUC(0-inf)	5.87 ng·h/mL
c1cc([C@H]2CC[C@]3(CC2)OO[C@]2(O3)C3CC4CC(C3)CC2C4)ccc1OCCN1CCOCC1	human	oral	200 mg	patients	AUC(0-inf)	3180 ng·h/mL
CC(=C/C=C/C(C)=C/C(=O)O)/C=C1\CCCc2ccccc21	human	oral	20 mg	single dose, fasted, healthy volunteers	AUC(0-inf)	827 ng·h/mL
N=C(N)NCCC[C@@H](NC(=O)[C@@H](N)Cc1ccccc1)C(=O)N[C@@H](Cc1ccccc1)C(=O)N[C@@H](CCCCN)C(N)=O	human	subcutaneous	25 mg	patients	AUC(0-t)	4620 ng·h/mL
COc1ccc(C[C@@H]2NC(=O)[C@H]([C@@H](C)O)NC(=O)[C@@H]3[C@@H]4CCN3C(=O)[C@@H]3Cc5cn(c6ccc(F)cc56)CCCCCCN(Cc5ccc(cc5)CCNC(=O)[C@]5(C)CCCN5C2=O)C(=O)CCC(=O)N[C@@H](C)C(=O)N[C@H](CNC(=O)CCCCC[N+](C)(C)C)C(=O)N[C@@H](Cc2cccc(c2)CNC(=O)CO4)C(=O)N3)cc1	human	oral	200 mg	single dose	AUC(0-t)	0.481 µM·h
CC(C)[C@H](N)C(=O)NCCCS(=O)(=O)O	human	oral	256.5 mg	multiple doses, twice daily, fasted	AUC(0-t)	11200 ng·h/mL
